# Measurements: ChEMBL document CHEMBL1275449, “Potent in vitro antifungal activities of naturally occurring acetylenic acids” (Antimicrob Agents Chemother, 2008)
# Key:
# [1] = test system: KB; assay: Cytotoxicity against human KB cells up to 32 uM by neutral red method; format: cell-based
# Summary of the method: (§1)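 Neutral red uptake cytotoxicity, top concentration 32 μM.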
# [2] = test system: Candida tropicalis; assay: Antifungal activity against Candida tropicalis ATCC 750 after 48 hrs by CLSI method; format: functional, organism-based; details: ATCC 750, 48 h
# Summary of the method: (§2)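 Yeast suspensions made from 3-5 colonies off 24-72 h SD agar plates in saline. They were diluted by OD630 standard curve in RPMI 1640 (0.2% dextrose, 0.03% glutamine, 0.165 M MOPS, pH 7.0) to 1.5 × 10³ CFU/ml. Twofold dilutions (11 concentrations, 20% DMSO-saline) run in duplicate. OD530 read before and after 35°C, 48 h. Line values are top test concentrations; no-growth endpoints give MIC/MFC.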
# [3] = test system: Cryptococcus neoformans; assay: Antifungal activity against Cryptococcus neoformans ATCC 90113 after 72 hrs by CLSI method; format: functional, organism-based; details: ATCC 90113, 72 h
# Summary of the method: (§3)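 SD broth replaced RPMI because growth in RPMI was poor; other CLSI conditions were kept. Inoculum was 1.5 × 10³ CFU/ml from colonies on SD agar, checked by plating. Twofold serial dilutions (11 concentrations) in 20% DMSO-saline were tested in duplicate. OD530 was read before and after incubation at 35°C for 72 h. Percent growth gave IC50; the MIC is the lowest concentration with no detectable growth.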
# [4] = test system: Aspergillus niger; assay: Antifungal activity against Aspergillus niger ATCC 16404 after 48 h by CLSI method; details: ATCC 16404, 48 h
# [5] = test system: Trichophyton mentagrophytes; assay: Antifungal activity against Trichophyton mentagrophytes ATCC 9533 by CLSI method; format: functional, organism-based
# Summary of the method: (§4)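 Growth scraped from 1- to 6-week-old potato dextrose slants and filtered through Miracloth. Diluted in 5% Alamar blue-RPMI 1640 (MOPS pH 7.0) to 2.7 × 10⁴ CFU/ml. Eleven twofold dilutions in duplicate. Fluorescence at 544 nm excitation/590 nm emission read before and after 35°C, 5 days. IC50 fitted from percent growth. MIC taken as no detectable growth; MFC from clear or blue wells plated on PD agar.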
# [6] = test system: Candida albicans; assay: Antifungal activity against Candida albicans ATCC 200955 after 48 hrs by CLSI method; format: functional, organism-based; details: ATCC 200955, 48 h
# Summary of the method: (§5)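 CLSI broth microdilution. Colonies from 24–72 h SD agar suspended in saline and sized by OD630 standard curve. Inoculum 1.5 × 10³ CFU/ml (final) in RPMI 1640 (0.2% dextrose, 0.03% glutamine, 0.165 M MOPS, pH 7.0). Twofold dilutions (11 levels) from 20% DMSO-saline, in duplicate. 35°C for 48 h, OD530 read before and after. IC50 fitted from % growth. MIC: no detectable growth. MFC: subculture onto SD agar.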
# [7] = test system: Aspergillus flavus; assay: Antifungal activity against Aspergillus flavus ATCC 204304 after 48 h by CLSI method; details: ATCC 204304, 48 h
# [8] = test system: Aspergillus fumigatus; assay: Antifungal activity against Aspergillus fumigatus ATCC 90906 after 48 h by CLSI method; details: ATCC 90906, 48 h
# [9] = test system: Candida parapsilosis; assay: Antifungal activity against Candida parapsilosis ATCC 22019 after 48 hrs by CLSI method; format: functional, organism-based; details: Lodderomyces parapsilosis, ATCC 22019, 48 h; summary of the method: as §2
# [10] = test system: Candida albicans; assay: Antifungal activity against Fluconazole resistant Candida albicans clinical isolate 1 after 48 hrs by CLSI method; format: functional, organism-based; summary of the method: as §5
# [11] = test system: Candida albicans; assay: Antifungal activity against Candida albicans ATCC 32354 after 48 hrs by CLSI method; format: functional, organism-based; details: ATCC 32354, 48 h; summary of the method: as §5
# [12] = test system: Aspergillus fumigatus; assay: Antifungal activity against Aspergillus fumigatus ATCC 204305 after 48 h by CLSI method; details: ATCC 204305, 48 h
# [13] = test system: Candida albicans; assay: Antifungal activity against Candida albicans ATCC 60193 after 48 hrs by CLSI method; format: functional, organism-based; details: ATCC 60193, 48 h; summary of the method: as §5
# [14] = test system: LLC-PK1; assay: Cytotoxicity against pig LLC-PK1 cells up to 32 uM by neutral red method; format: cell-based, Sus scrofa; summary of the method: as §1
# [15] = test system: Pichia kudriavzevii; assay: Antifungal activity against Candida krusei ATCC 6258 after 48 hrs by CLSI method; format: functional, organism-based; details: ATCC 6258, 48 h
# Summary of the method: (§6)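 Candida inocula came from 24–72-h SD agar colonies suspended in saline. They were diluted by OD630 standard curve into RPMI 1640 (0.2% dextrose, 0.03% glutamine, 0.165 M MOPS, pH 7.0) to 1.5 × 10³ CFU/ml. Compounds were run as 11 twofold dilutions in 20% DMSO-saline, in duplicate, at 35°C for 48 h, with OD530 read before and after. Percent growth at the top concentration, IC50, MIC, and MFC (SD agar plating) were derived.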
# [16] = test system: Vero; assay: Cytotoxicity against African green monkey Vero cells up to 32 uM by neutral red method; format: cell-based; details: chlorocebus sabaeus; summary of the method: as §1
# [17] = test system: Trichophyton rubrum; assay: Antifungal activity against Trichophyton rubrum ATCC MYA-4438 by CLSI method; format: functional, organism-based; summary of the method: as §4
# [18] = test system: Trichophyton mentagrophytes; assay: Antifungal activity against Trichophyton mentagrophytes ATCC MYA-4439 by CLSI method; format: functional, organism-based; summary of the method: as §4
# [19] = test system: BT-549; assay: Cytotoxicity against human BT549 cells up to 32 uM by neutral red method; format: cell-based; summary of the method: as §1
# [20] = test system: SK-MEL; assay: Cytotoxicity against human SK-MEL cells up to 32 uM by neutral red method; format: cell-based; summary of the method: as §1
# [21] = test system: Candida albicans; assay: Antifungal activity against Candida albicans ATCC 90028 after 48 hrs by CLSI method; format: functional, organism-based; details: ATCC 90028, 48 h; summary of the method: as §5
# [22] = test system: Candida albicans; assay: Antifungal activity against Candida albicans ATCC 14053 after 48 hrs by CLSI method; format: functional, organism-based; details: ATCC 14053, 48 h; summary of the method: as §5
# [23] = test system: Candida albicans; assay: Antifungal activity against Fluconazole resistant Candida albicans clinical isolate 17 after 48 hrs by CLSI method; format: functional, organism-based; summary of the method: as §5
# [24] = test system: SK-OV-3; assay: Cytotoxicity against human SKOV3 cells up to 32 uM by neutral red method; format: cell-based; summary of the method: as §1
# [25] = test system: Trichophyton rubrum; assay: Antifungal activity against Trichophyton rubrum ATCC 10218 by CLSI method; format: functional, organism-based; summary of the method: as §4
# [26] = test system: Nakaseomyces glabratus; assay: Antifungal activity against Candida glabrata ATCC 90030 after 48 hrs by CLSI methodCandida glabrata; format: functional, organism-based; details: ATCC 90030, 48 h; summary of the method: as §6
# [27] = test system: Cryptococcus neoformans; assay: Antifungal activity against Cryptococcus neoformans ATCC 66031 after 72 hrs by CLSI method; format: functional, organism-based; details: ATCC 66031, 72 h; summary of the method: as §3
structure (smiles),measurement,setting,value
CCCCCC#CCC#CCC#CCC#CCCCC(=O)O,Activity,[1],Non-toxic
same,IC50,[2],27700 nM
same,IC50,[3],> 169000 nM
same,IC50,[4],100000 nM
same,IC50,[5],14200 nM
same,MIC,[5],21.1 µM
same,IC50,[6],2000 nM
same,MFC,[6],21.1 µM
same,MIC,[6],5.3 µM
same,IC50,[7],> 169000 nM
same,IC50,[8],13300 nM
same,MIC,[8],84.5 µM
same,IC50,[9],5400 nM
same,MIC,[9],63.3 µM
same,IC50,[10],1700 nM
same,MIC,[10],42.2 µM
same,IC50,[11],4000 nM
same,MIC,[11],31.7 µM
same,IC50,[12],10000 nM
same,MIC,[12],84.5 µM
same,IC50,[13],4500 nM
same,MIC,[13],63.3 µM
same,Activity,[14],Non-toxic
same,IC50,[15],> 169000 nM
same,Activity,[16],Non-toxic
same,IC50,[17],2900 nM
same,MIC,[17],31.7 µM
same,IC50,[18],6700 nM
same,MIC,[18],31.7 µM
same,Activity,[19],Non-toxic
same,Activity,[20],Non-toxic
same,IC50,[21],5000 nM
same,MIC,[21],42.2 µM
same,IC50,[22],8100 nM
same,MIC,[22],63.3 µM
same,IC50,[23],3500 nM
same,MIC,[23],42.2 µM
same,Activity,[24],Non-toxic
same,IC50,[25],8400 nM
same,MIC,[25],15.8 µM
CC(=O)N1CCN(c2ccc(OCC3COC(Cn4ccnc4)(c4ccc(Cl)cc4Cl)O3)cc2)CC1 (stereo not drawn) [KETOCONAZOLE],IC50,[2],40 nM
same,MIC,[2],0.19 µM
same,IC50,[3],100 nM
same,MFC,[3],1.2 µM
same,MIC,[3],0.3 µM
same,IC50,[4],6000 nM
same,MIC,[4],9.4 µM
same,IC50,[5],200 nM
same,MIC,[5],0.4 µM
same,IC50,[6],< 10 nM
same,MIC,[6],0.01 µM
same,IC50,[7],2800 nM
same,MIC,[7],4.7 µM
same,IC50,[8],3200 nM
same,MIC,[8],7.1 µM
same,IC50,[9],40 nM
same,MIC,[9],0.13 µM
same,IC50,[10],< 10 nM
same,MIC,[10],0.1 µM
same,IC50,[11],10 nM
same,MIC,[11],0.03 µM
same,IC50,[12],2700 nM
same,MIC,[12],4.7 µM
same,IC50,[13],10 nM
same,MIC,[13],0.02 µM
same,IC50,[15],400 nM
same,MIC,[15],1.1 µM
same,IC50,[26],700 nM
same,MIC,[26],4.7 µM
same,IC50,[17],10 nM
same,MIC,[17],0.08 µM
same,IC50,[18],100 nM
same,MIC,[18],0.7 µM
same,IC50,[27],20 nM
same,MFC,[27],0.59 µM
same,MIC,[27],0.15 µM
same,IC50,[21],< 10 nM
same,MIC,[21],0.01 µM
same,IC50,[22],10 nM
same,MIC,[22],0.02 µM
same,IC50,[23],300 nM
same,IC50,[25],20 nM
same,MIC,[25],0.04 µM
